Experimental data published in paper PMC3791465 (Nature Communications, 2013).

Assays:
[1] = test system: ERα / PHB2 chromatin-remodelling complexes; experiment: Co-immunoprecipitation of chromatin-remodelling complexes in nuclear fractions; format: cell-based, human; conditions: MCF-7 and KPL-3C cells, 24 h, E2 present
Outline: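 Lysed in 0.1% NP-40 buffer, precleared with normal IgG/Protein G Sepharose 3 h at 4 °C, then incubated with anti-ERα or anti-PHB2 (5 μg) 12 h at 4 °C. Complexes captured on Protein G 1 h, washed three times, resolved by SDS–PAGE and immunoblotted.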

Akt (S473) = experiment: Immunoblot of Akt; format: cell-based, human; conditions: MCF-7 and KPL-3C cells, E2-stimulated
Outline: (§1)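 Blots were run on nitrocellulose, blocked in 4% BlockAce for 1 h, probed with HRP secondary for 1 h and developed by ECL. Phospho-levels were quantified by densitometry. Representative of four independent experiments.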

p42/44 MAPK (T202/Y204) = experiment: Immunoblot of p42/44 MAPK; format: cell-based, human; conditions: MCF-7 and KPL-3C cells, E2-stimulated
Outline: as §1

[2] = test system: ERα (S104/S106, S118, S167, S305 and Y537); experiment: Immunoblot of ERα phosphorylation; format: cell-based, human; conditions: MCF-7 and KPL-3C cells, at least 24 h
Outline: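 Blots were on nitrocellulose with HRP secondary and ECL detection. Site-specific ERα phosphorylation was quantified by densitometry and expressed as fold over untreated cells at 0 h. Mean±s.e.m.; experiments were run more than three times in triplicate.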

MCF-7 cells = experiment: Cell cycle assay by flow cytometry, MCF-7; format: cell-based, human; conditions: MCF-7, 24 h
[3] = test system: MCF-7 xenograft in BALB/c nude mice; experiment: MCF-7 orthotopic xenograft tumour growth; format: in vivo, mouse; conditions: daily 6 μg per day E2, MCF-7
BIG3 expression = BIG3 expression in MCF-7 cells; format: cell-based, human
[4] = test system: ERE motif within intron 1 of the BIG3 gene; experiment: Luciferase assay, intronic ERE of BIG3; format: cell-based, human; conditions: MCF-7
[5] = test system: ERE within intron 1 of the BIG3 gene; experiment: ChIP on intronic ERE of BIG3; format: cell-based, human; conditions: MCF-7
[6] = test system: Akt, p42/44 MAPK and ERα phosphorylation; experiment: Immunoblot of phosphorylation in TAM-R MCF-7 and T47D cells; format: cell-based, human; conditions: tamoxifen alone or tamoxifen and E2
Outline: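 Proteins separated, blotted to nitrocellulose, blocked 1 h, probed, then HRP secondary 1 h and ECL. Akt, p42/44 MAPK and ERα phosphorylation quantified by densitometry; experiments repeated more than three times in triplicate.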

## C[C@]12CC[C@@H]3c4ccc(O)cc4CC[C@H]3[C@@H]1CC[C@@H]2O [E2, 17-estradiol]
[1]
  SRC-1 binding/recruitment to ERα: recruited SRC-1 to ERα
Akt (S473)
  Akt (S473) phosphorylation: clearly increased in a time-dependent manner
p42/44 MAPK (T202/Y204)
  p42/44 MAPK (T202/Y204) phosphorylation: clearly increased in a time-dependent manner
[2]
  ERα phosphorylation at five sites: clearly increased in response to E2 stimulation
MCF-7 cells
  apoptotic (sub-G1) cell population: 0.17%
  cell cycle distribution: population of cells in the G2/M phase increased
[3]
  E2-induced tumour growth by E2 alone: induced time-dependent growth of KPL-3C and MCF-7 tumours
BIG3 expression
  BIG3 expression after E2: significantly upregulated in MCF-7 cells in a time-dependent manner
[4]
  luciferase activity, intronic ERE from BIG3: robust luciferase activity
[5]
  recruitment to intronic ERE of BIG3: recruitment of ERα and the co-activator SRC-1 was observed

## CC/C(=C(\c1ccccc1)c1ccc(OCCN(C)C)cc1)c1ccccc1 [tamoxifen]
MCF-7 cells
  apoptotic (sub-G1) cell population: 0.91%
  cell cycle distribution: population in the G1 phase increased
[6]
  phosphorylation of Akt, p42/44 MAPK and ERα in TAM-R cells: enhanced in response to tamoxifen alone
BIG3 expression; real-time PCR and immunoblot
  BIG3 expression after tamoxifen: significant reduction in BIG3 expression at both the transcriptional and protein levels in a dose-dependent manner
